In ChEMBL document CHEMBL1125626, “Synthesis and structure-activity relationship of new cephalosporins with amino heterocycles at C-7. Dependence of the antibacterial spectrum and beta-lactamase stability on the pKa of the C-7 heterocycle” (1991):
Values after ≈ are worked out from the molar mass of the structure shown.

What was measured:
Staphylococcus aureus [1] = test: Minimum inhibitory concentration against Staphylococcus aureus A4 (inoculum, 10e5 cfu per spot); format: functional
Outline: (§1)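 MIC in µg/mL, determined in Jewell and Permain growth medium with spot inoculation at 10^5 cfu per spot.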

Staphylococcus aureus [2] = test: Minimum inhibitory concentration against Staphylococcus aureus A6 (inoculum, 10e5 cfu per spot); format: functional; outline: as §1
Klebsiella aerogenes [3] = test: Minimum inhibitory concentration against Klebsiella aerogenes X6 (inoculum, 10e4 cfu per spot); format: functional
Outline: (§2)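 MIC in µg/mL, determined in Jewell and Permain growth medium with spot inoculation at 10^4 cfu per spot. P99 is described as a constitutive type I lactamase producer.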

Escherichia coli [4] = test: Minimum inhibitory concentration against Escherichia coli X4 (inoculum, 10e4 cfu per spot)
Escherichia coli [5] = test: Minimum inhibitory concentration against Escherichia coli TEM X3 (inoculum, 10e4 cfu per spot)(TEM I type lactamase producer)
Klebsiella pneumoniae = test: Minimum inhibitory concentration against Klebsiella pneumoniae A24 (inoculum, 10e5 cfu per spot); format: functional; outline: as §1
Streptococcus pyogenes = test: Minimum inhibitory concentration against Streptococcus pyogenes (inoculum, 10e5 cfu per spot) A1; format: functional; outline: as §1
Pseudomonas aeruginosa = test: Minimum inhibitory concentration against Pseudomonas aeruginosa A21 (inoculum, 10e5 cfu per spot); format: functional; outline: as §1
Enterobacter cloacae [6] = test: Minimum inhibitory concentration against Enterobacter cloacae P99 (inoculum, 10e4 cfu per spot)(type I lactamase producer); format: functional; outline: as §2
Proteus mirabilis = test: Minimum inhibitory concentration against Proteus mirabilis A18 (inoculum, 10e5 cfu per spot); format: functional; outline: as §1
Enterobacter cloacae [7] = test: Minimum inhibitory concentration against Enterobacter cloacae A13 (inoculum, 10e5 cfu per spot); format: functional; outline: as §1
Serratia marcescens = test: Minimum inhibitory concentration against Serratia marcescens A16 (inoculum, 10e5 cfu per spot); format: functional; outline: as §1
Klebsiella aerogenes [8] = test: Minimum inhibitory concentration against Klebsiella aerogenes X5L (inoculum, 10e4 cfu per spot); format: functional; outline: as §2
Enterobacter cloacae [9] = test: Minimum inhibitory concentration against Enterobacter cloacae P99 (inoculum, 10e4 cfu per spot); format: functional; outline: as §2
Escherichia coli [10] = test: Minimum inhibitory concentration against Escherichia coli DCO (inoculum, 10e4 cfu per spot); format: functional; outline: as §2
Escherichia coli [11] = test: Minimum inhibitory concentration against Escherichia coli A8 (inoculum, 10e5 cfu per spot); format: functional; outline: as §1
Escherichia coli [12] = test: Minimum inhibitory concentration against Escherichia coli DC2 (inoculum, 10e4 cfu per spot); format: functional; outline: as §2
Proteus vulgaris = test: Minimum inhibitory concentration against Proteus vulgaris Pv9 (inoculum, 10e5 cfu per spot)

SMILES | MIC (Staphylococcus aureus [1]) [µg/mL] | MIC (Staphylococcus aureus [2]) [µg/mL] | MIC (Klebsiella aerogenes [3]) [µg/mL] | MIC (Escherichia coli [4]) [µg/mL] | MIC (Escherichia coli [5]) [µg/mL] | MIC (Klebsiella pneumoniae) [µg/mL] | MIC (Streptococcus pyogenes) [µg/mL] | MIC (Pseudomonas aeruginosa) [µg/mL] | MIC (Enterobacter cloacae [6]) [µg/mL] | MIC (Proteus mirabilis) [µg/mL] | MIC (Enterobacter cloacae [7]) [µg/mL] | MIC (Serratia marcescens) [µg/mL] | MIC (Klebsiella aerogenes [8]) [µg/mL] | MIC (Enterobacter cloacae [9]) [µg/mL] | MIC (Escherichia coli [10]) [µg/mL] | MIC (Escherichia coli [11]) [µg/mL] | MIC (Escherichia coli [12]) [µg/mL] | MIC (Proteus vulgaris) [µg/mL]
CO[C@@]1(NC2=NCCN2)C(=O)N2C(C(=O)OC(c3ccccc3)c3ccccc3)=C(C)CSC21 (stereo not given in full) | > 256 | > 256 | > 256 | > 256 | > 256 | > 256 | > 256 | > 256 | > 256 | > 256 | > 256 | > 256 | > 256 | > 256 | > 256 | > 256 | > 256 | –
CC(=O)OCC1=C(C(=O)OC(c2ccccc2)c2ccccc2)N2C(=O)[C@@H](NC3=NCCN3)C2SC1 (stereo not given in full) | > 256 | > 256 | 64 (≈ 126 µM) | 32 (≈ 63.2 µM) | 32 (≈ 63.2 µM) | 64 (≈ 126 µM) | 32 (≈ 63.2 µM) | > 256 | 64 (≈ 126 µM) | 256 (≈ 505 µM) | 64 (≈ 126 µM) | 256 (≈ 505 µM) | 64 (≈ 126 µM) | 32 (≈ 63.2 µM) | 32 (≈ 63.2 µM) | 32 (≈ 63.2 µM) | 2 (≈ 3.95 µM) | > 256
CC(=O)OCC1=C(C(=O)OC(C)(C)C)N2C(=O)[C@@H](Nc3nc4cc[nH]cc-4n3)C2SC1 (stereo not given in full) | 256 (≈ 575 µM) | 256 (≈ 575 µM) | 8 (≈ 18 µM) | 2 (≈ 4.49 µM) | 32 (≈ 71.8 µM) | 32 (≈ 71.8 µM) | 8 (≈ 18 µM) | > 256 | > 256 | 16 (≈ 35.9 µM) | 32 (≈ 71.8 µM) | > 256 | > 256 | 2 (≈ 4.49 µM) | 4 (≈ 8.98 µM) | 8 (≈ 18 µM) | 0.5 (≈ 1.12 µM) | > 256
CC(=O)Nc1ccc2[nH]c(N[C@@H]3C(=O)N4C(C(=O)OC(C)(C)C)=C(COC(C)=O)CSC34)nc2c1 (stereo not given in full) | 256 (≈ 510 µM) | 8 (≈ 16 µM) | 2 (≈ 3.99 µM) | 1 (≈ 1.99 µM) | 16 (≈ 31.9 µM) | 32 (≈ 63.8 µM) | 4 (≈ 7.98 µM) | > 256 | > 256 | 8 (≈ 16 µM) | > 256 | > 256 | > 256 | 2 (≈ 3.99 µM) | 1 (≈ 1.99 µM) | 1 (≈ 1.99 µM) | 0.12 (≈ 0.239 µM) | 128 (≈ 255 µM)
CC1=C(C(=O)OC(c2ccccc2)c2ccccc2)N2C(=O)[C@@H](NC3=NC(c4ccccc4)CN3)C2SC1 (stereo not given in full) | > 256 | > 256 | 2 (≈ 3.81 µM) | 1 (≈ 1.91 µM) | 1 (≈ 1.91 µM) | 4 (≈ 7.62 µM) | 256 (≈ 488 µM) | > 256 | 2 (≈ 3.81 µM) | > 256 | 2 (≈ 3.81 µM) | – | 8 (≈ 15.2 µM) | 1 (≈ 1.91 µM) | 1 (≈ 1.91 µM) | 2 (≈ 3.81 µM) | 0.5 (≈ 0.953 µM) | > 256

Stronger by MIC (Staphylococcus aureus [1]), values ahead:

MIC (Staphylococcus aureus [1]) [µg/mL] | MIC (Staphylococcus aureus [2]) [µg/mL] | MIC (Klebsiella aerogenes [3]) [µg/mL] | MIC (Escherichia coli [4]) [µg/mL] | MIC (Escherichia coli [5]) [µg/mL] | MIC (Klebsiella pneumoniae) [µg/mL] | MIC (Streptococcus pyogenes) [µg/mL] | MIC (Pseudomonas aeruginosa) [µg/mL] | MIC (Enterobacter cloacae [6]) [µg/mL] | MIC (Proteus mirabilis) [µg/mL] | MIC (Enterobacter cloacae [7]) [µg/mL] | MIC (Serratia marcescens) [µg/mL] | MIC (Klebsiella aerogenes [8]) [µg/mL] | MIC (Enterobacter cloacae [9]) [µg/mL] | MIC (Escherichia coli [10]) [µg/mL] | MIC (Escherichia coli [11]) [µg/mL] | MIC (Escherichia coli [12]) [µg/mL] | MIC (Proteus vulgaris) [µg/mL] | SMILES
16 (≈ 27.9 µM) | 2 (≈ 3.49 µM) | 4 (≈ 6.99 µM) | 1 (≈ 1.75 µM) | 4 (≈ 6.99 µM) | 64 (≈ 112 µM) | 2 (≈ 3.49 µM) | > 256 | 256 (≈ 447 µM) | 16 (≈ 27.9 µM) | > 256 | 256 (≈ 447 µM) | 256 (≈ 447 µM) | 4 (≈ 6.99 µM) | 1 (≈ 1.75 µM) | 4 (≈ 6.99 µM) | 0.12 (≈ 0.21 µM) | > 256 | CC(=O)OCC1=C(C(=O)OC(c2ccccc2)c2ccccc2)N2C(=O)[C@@H](Nc3nc4cc(F)ccc4[nH]3)C2SC1 (stereo not given in full)
64 (≈ 109 µM) | 8 (≈ 13.7 µM) | 1 (≈ 1.71 µM) | 0.5 (≈ 0.855 µM) | 4 (≈ 6.84 µM) | 1 (≈ 1.71 µM) | 1 (≈ 1.71 µM) | > 256 | > 256 | 8 (≈ 13.7 µM) | > 256 | > 256 | 128 (≈ 219 µM) | 0.5 (≈ 0.855 µM) | 0.5 (≈ 0.855 µM) | 0.5 (≈ 0.855 µM) | 0.06 (≈ 0.103 µM) | 128 (≈ 219 µM) | CC(=O)OCC1=C(C(=O)OC(c2ccccc2)c2ccccc2)N2C(=O)[C@@H](Nc3nc4cc(CO)ccc4[nH]3)C2SC1 (stereo not given in full)
8 (≈ 12.8 µM) | 1 (≈ 1.6 µM) | 2 (≈ 3.19 µM) | 0.5 (≈ 0.798 µM) | 4 (≈ 6.38 µM) | 1 (≈ 1.6 µM) | 0.5 (≈ 0.798 µM) | ≥ 128 | ≥ 128 | 4 (≈ 6.38 µM) | ≥ 128 | ≥ 128 | ≥ 128 | 1 (≈ 1.6 µM) | 0.5 (≈ 0.798 µM) | 1 (≈ 1.6 µM) | < 0.03 | ≥ 128 | Cc1nnc(SCC2=C(C(=O)OC(c3ccccc3)c3ccccc3)N3C(=O)[C@@H](Nc4nc5ccccc5[nH]4)C3SC2)s1 (stereo not given in full)
8 (≈ 14.1 µM) | 4 (≈ 7.03 µM) | 16 (≈ 28.1 µM) | 8 (≈ 14.1 µM) | 32 (≈ 56.3 µM) | 8 (≈ 14.1 µM) | 8 (≈ 14.1 µM) | ≥ 128 | ≥ 128 | 8 (≈ 14.1 µM) | ≥ 128 | ≥ 128 | ≥ 128 | 32 (≈ 56.3 µM) | 8 (≈ 14.1 µM) | 16 (≈ 28.1 µM) | 0.25 (≈ 0.44 µM) | ≥ 128 | CC(=O)OCC1=C(C(=O)OC(c2ccccc2)c2ccccc2)N2C(=O)[C@@H](Nc3nc4c(C)cccc4[nH]3)C2SC1 (stereo not given in full)
32 (≈ 54.8 µM) | 4 (≈ 6.85 µM) | 0.25 (≈ 0.428 µM) | 0.12 (≈ 0.206 µM) | 2 (≈ 3.43 µM) | 1 (≈ 1.71 µM) | 0.5 (≈ 0.857 µM) | > 256 | 64 (≈ 110 µM) | 32 (≈ 54.8 µM) | 256 (≈ 439 µM) | > 256 | 32 (≈ 54.8 µM) | 0.12 (≈ 0.206 µM) | 0.12 (≈ 0.206 µM) | 0.12 (≈ 0.206 µM) | 0.06 (≈ 0.103 µM) | 64 (≈ 110 µM) | CC(=O)OCC1=C(C(=O)OC(c2ccccc2)c2ccccc2)N2C(=O)[C@@H](Nc3nc4cc(CN)ccc4[nH]3)C2SC1 (stereo not given in full)
16 (≈ 28 µM) | 4 (≈ 7.01 µM) | 0.5 (≈ 0.876 µM) | 0.12 (≈ 0.21 µM) | 1 (≈ 1.75 µM) | 2 (≈ 3.5 µM) | – | > 256 | 128 (≈ 224 µM) | 0.5 (≈ 0.876 µM) | 128 (≈ 224 µM) | 256 (≈ 449 µM) | 64 (≈ 112 µM) | 0.12 (≈ 0.21 µM) | 0.12 (≈ 0.21 µM) | 0.12 (≈ 0.21 µM) | 0.016 (≈ 0.028 µM) | 32 (≈ 56.1 µM) | CC(=O)OCC1=C(C(=O)OC(c2ccccc2)c2ccccc2)N2C(=O)[C@@H](Nc3nc4cc(O)ccc4[nH]3)C2SC1 (stereo not given in full)
